An excerpt weighted towards active compounds, which were near 1.6% of everything screened.
HNF4A DNA FP – change in binding of human HNF4 alpha to DNA. HNF4a-FITC DNA binding, fluorescence polarization, 1 h. activity change, % at 10 µM. P41235. 0.3% of 360,000 active; in the data active = activity change above about 30%, passing the limit was not always enough
PKA-R2B act – activators of human PKA-R2B complex. P22694+P31323. PKA-R2B holoenzyme dissociation, Cy5-IP20 fluorescence polarization; R2B truncated from residue 108, S112A mutant; 0% DMSO only, 100% 113 µM cGMP. activation, % at 11.4 µM. 0.079% of 340,000 active. AID 504700;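 active = activation above a cutoff set at the mean over all compounds plus 3 SD, cut at about 18% in these data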;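 note: higher means more holoenzyme dissociation and a rise in polarization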
CSN deneddyl inh – blocks human CSN-mediated cullin deneddylation; Q92905; Purified CSN, SCF-Nedd8-OG deneddylation, fluorescence polarization; 0.38% of 360,000 active; inhibition, % at 12.5 µM; AID 651999;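 active = pattern-corrected inhibition above about 35%, with an unprinted fluorescence ratio check between 0.5 and 1.5, limit read from the data, passing the limit was not always enough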
Target sequence (Q92905 whole entry, looked up, one chain of several): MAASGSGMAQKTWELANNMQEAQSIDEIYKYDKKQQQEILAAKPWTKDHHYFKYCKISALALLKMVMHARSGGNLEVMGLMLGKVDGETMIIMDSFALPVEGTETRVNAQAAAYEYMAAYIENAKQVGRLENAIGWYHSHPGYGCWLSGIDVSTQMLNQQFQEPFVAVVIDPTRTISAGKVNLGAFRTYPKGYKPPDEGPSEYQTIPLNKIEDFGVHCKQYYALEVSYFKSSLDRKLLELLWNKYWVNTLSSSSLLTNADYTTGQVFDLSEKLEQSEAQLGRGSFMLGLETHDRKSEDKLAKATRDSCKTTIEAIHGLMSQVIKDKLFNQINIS
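Assay system: Purified human Csn5 enzyme expressed in HEK293T cells | Amount: Enzyme 0.24 nM | Measured by: Fluorescence polarization readout | Medium: Tris/NaCl/DTT buffer, pH 7.5 | Compound dosing: One concentration, 12.5 µM, 0.25% DMSO | Times: 90 min incubation of compound, enzyme and substrate at room temperature | Control set: no-enzyme wells high, enzyme-with-substrate wells low | Read-out: % inhibition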
PKA-R1A activ – activates the PKA-R1A holoenzyme complex. P00514+P68181. PKA-R1A dissociation, Cy5-IP20 fluorescence polarization; scaled: DMSO 0%, 113 µM cGMP 100%. activation, % at 11.4 µM. 0.083% of 340,000 active;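 active = percent activation above the mean of all tested compounds plus 3 SD, cut at about 19% in these data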;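 note: higher means more PKAc released from R1A so a rise in polarization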
Rpn11 inh – blocks the human proteasome subunit Rpn11. O00487. human 26S proteasome, Ub4-pepOG fluorescence polarization; 20S core pre-blocked with epoxomicin. AID 588493. calls only at 20 µM. 0.59% of 360,000 active;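 active = inhibition at 20 µM, scaled to each plate's controls, above about 33%, limit read from the data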
Target sequence (O00487 whole entry, looked up): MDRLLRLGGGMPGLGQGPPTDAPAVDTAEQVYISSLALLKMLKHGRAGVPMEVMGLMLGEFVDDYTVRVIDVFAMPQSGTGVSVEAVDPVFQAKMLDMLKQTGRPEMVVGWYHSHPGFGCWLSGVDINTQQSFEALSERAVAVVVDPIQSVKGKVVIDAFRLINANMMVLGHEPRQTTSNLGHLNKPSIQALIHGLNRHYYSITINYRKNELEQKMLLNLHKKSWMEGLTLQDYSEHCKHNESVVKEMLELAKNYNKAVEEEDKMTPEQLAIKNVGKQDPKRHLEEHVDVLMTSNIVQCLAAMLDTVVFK
TPT1 inhibitor – C. albicans TPT1 enzyme inhibition | recombinant caTPT1, FP RNA substrate dephosphorylation | inhibition, % at 5 µM | 0.81% of 300,000 active | AID 1962;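 active = inhibition above the mean of all tested compounds plus 3 SD, set per screening campaign, cut at about 24% in these data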
Hits are given with their value; i = inactive; nt = no result shown; + = active, no number; ! = not active in a repeat.

SMILES | HNF4A DNA FP | PKA-R2B act | CSN deneddyl inh | PKA-R1A activ | Rpn11 inh | TPT1 inhibitor
CCCCSc1nc2c(cc1C#N)CCC2 | i | i | i | i | i | i
Cc1cccc(Sc2nc(-c3ccccc3)ncc2C(=O)O)c1 | i | i | i | i | i | i
COc1cc(C(=O)NCCCc2nc3ccccc3n2Cc2cc(C)ccc2C)cc(OC)c1OC | 37 | i | i | i | i | i
CCOc1ccc(N2CC(C(=O)OC)CC2=O)cc1 (stereo unspecified) | 49.8 | i | i | i | i | i
Cc1cccc(C(=O)Nc2nnc(S(=O)(=O)N(C)Cc3ccco3)s2)c1 | i | i | i | i | i | i
Cc1ccc(-n2nc3c(N4CCC(C(=O)N5CCCCCC5)CC4)nnc(C)c3c2C)cc1 | i | i | i | i | i | i
O=[N+]([O-])c1cccc(/C=C/c2ccc3cccc(O)c3n2)c1 | i | i | i | i | i | i
COc1ccc(C2=C/C(=C\c3ccc(OC(C)=O)cc3)C(=O)O2)cc1 | i | i | i | i | i | i
c1ccc2c(c1)ncc1cccn12 | i | i | i | i | i | i
CC1(C)CC(=O)C=C(NCCN2CCN(C(=O)Nc3ccccc3)CC2)C1 | i | i | i | i | i | i
COc1ccc(N=C2S/C(=C\c3ccc(OCC(=O)O)cc3)C(=O)N2CCc2c[nH]c3ccccc23)cc1 | i | i | 36 | i | i | nt
COC(=O)c1c(NC(=O)CC2Nc3ccccc3NC2=O)sc(C)c1C (stereo unspecified) | 44.9 | i | i | i | i | i
C#CCOCCOCCOCCNc1nc(N2CCN(C(=O)CCCCCCCCCCNC(=O)[C@H](CCCCN)n3cc(C)nn3)CC2)nc(N2CCN(C(=O)CCCCCCCCCCNC(=O)[C@H](CCCCN)n3cc(CCCC(=O)O)nn3)CC2)n1 | 38 | i | i | i | i | i
O=C(O)c1cccnc1SCC(=O)N1CCCc2ccccc21 | i | i | i | i | i | i
O=C1/C(=C/c2ccncc2)SC(=S)N1Nc1ccccc1 | i | nt | i | nt | i | i
Cc1c(-c2ccc(F)cc2)nc(N)c(C#N)c1-c1ccco1 | 39 | i | i | i | nt | i
NC(=O)C1=C(N=C2CCCCC2)CCCC1 | i | i | 53 | i | i | nt
COc1ccc(Cc2c(-c3ccco3)nc3ccc(Cl)cn23)c(C)c1 | i | nt | 40 | nt | i | nt
O=C(Nc1ccc(F)c(F)c1)C1CCN(S(=O)(=O)c2cccs2)CC1 | i | i | i | i | i | nt
C#CCOCCOCCOCCNc1nc(N2CCN(C(=O)CCCCCCCCCCNC(=O)Cn3cc(CCCCCN)nn3)CC2)nc(N2CCN(C(=O)CCCCCCCCCCNC(=O)[C@H]([C@@H](C)CC)n3cc(CCCCN=C(N)N)nn3)CC2)n1 | i | 21 | 100 | i | + | i
COc1ccc(-c2ccc3c(c2)S(=O)(=O)c2cccc(C(=O)NCCOc4ccccc4Cl)c2C3=O)cc1OC | i | i | 65 | i | i | nt
O=C(Nc1ccc(-c2cc3ccccc3oc2=O)c(Cl)c1)c1cccnc1 | i | i | 38 | i | i | i
CC1(C)CC(=O)C=C(Nc2ccc(F)cc2)C1 | i | i | i | i | i | i
O=C1c2cc(Cl)ccc2OC2(CCNCC2)C12CC(c1ccc(Cl)cc1)=NO2 (stereo unspecified) | i | i | 68 | i | i | i
O=C1NC[C@@H](Cc2ccc(O)cc2)N(CCc2cc(C(F)(F)F)cc(C(F)(F)F)c2)C1=O | i | nt | 98.2 | nt | nt | nt
SMILES | HNF4A DNA FP | PKA-R2B act | CSN deneddyl inh | PKA-R1A activ | Rpn11 inh | TPT1 inhibitor
COc1cccc(/C=N/Nc2ccc([N+](=O)[O-])cn2)c1O | i | i | i | i | i | i
O=C(CSc1cccc[n+]1[O-])N1CCc2ccccc21 | i | i | i | i | i | i
Cc1ccc2c(c1)N(CCC(=O)NC1CCCCC1)C(=O)CO2 | i | i | i | i | i | i
O=C(c1cccc([N+](=O)[O-])c1)c1ccc2[nH]c(=O)[nH]c2c1 | i | i | 97.1 | i | i | i
Cc1cc(=O)oc2cc(NC(=O)COc3ccccc3[N+](=O)[O-])ccc12 | i | i | 71 | i | i | nt
Cc1[nH]c2ccccc2c1/C=N/Nc1ccc([N+](=O)[O-])cc1S(=O)(=O)Nc1ccc(Cl)cc1 | 94 | i | 44 | i | nt | i
CN(C)c1ccc(/C=C(\C#N)C(=O)NCc2ccco2)cc1 | nt | nt | nt | nt | nt | 43
CCOc1ccc(-n2ccnc(SCC(=O)Nc3cccc(OC)c3)c2=O)cc1 | i | i | i | i | i | i
Cc1ccc(NC(=O)c2oc3ccc(S(=O)(=O)N4CCC5(CC4)OCCO5)cc3c2C)cc1C | i | i | i | i | i | i
O=C(CSc1ccc2ccccc2n1)Nc1nsc(-c2ccc(Cl)cc2)n1 | i | i | 54 | i | i | i
O=C(CN1C(=O)/C(=C\c2ccco2)SC1=S)Nc1ccc(O)cc1C(=O)O | i | i | 70 | i | nt | i
COc1ccc(/C=C\c2onc(C)c2S(=O)(=O)N2CCC(C(=O)NCc3ccco3)CC2)cc1 | i | i | i | i | i | i
CCCc1ccc(Oc2cc(C)nc(N3CCOCC3)n2)cc1 | i | i | 94 | i | i | i
C#CCOCCOCCOCCNc1nc(N2CCN(C(=O)CCCCCCCCCCNC(=O)[C@H]([C@@H](C)CC)n3cc(CCCCCN)nn3)CC2)nc(N2CCN(C(=O)CCCCCCCCCCNC(=O)[C@H](CO)n3cc(CCCCCN)nn3)CC2)n1 | i | i | i | i | i | i
COc1ccc(OC)c(-n2c(SCC(=O)Nc3cc(C)on3)nnc2-c2c[nH]c3ccccc23)c1 | i | i | i | i | i | i
c1coc(-c2nnc3sc(Cc4cccs4)nn23)c1 | i | i | 35 | i | i | i
Cc1cc(OCC(=O)N2CCN(c3ccccc3)CC2)c2c(C)c(C)c(=O)oc2c1 | i | i | i | i | i | i
Nc1nc(SCC(=O)c2cccs2)n[nH]1 | 38.7 | i | i | i | i | i
O=C(COC(=O)/C=C/c1ccc(Cl)cc1)NCCN1C(=O)CSC1=O | i | i | i | i | i | i
CC(C)CCNc1nnnc2c1sc1nc(N3CCOCC3)c3c(c12)CC(C)(C)SC3 | i | i | 60 | i | i | i
Fc1ccc(CN2CCN(c3ncccn3)CC2)cc1 | i | i | 37 | i | i | i
Nc1nc(COC(=O)CCC(=O)c2ccccc2)nc(Nc2ccccc2)n1 | i | i | 106 | i | i | nt
COc1ccc(N2CCN(CC(=O)Nc3cccc(S(=O)(=O)N4CCOCC4)c3)CC2)cc1 | i | i | i | i | i | i
Cc1cccc(NC(=O)CNC(=O)c2cccc(S(=O)(=O)NCc3cccs3)c2)c1C | i | i | i | i | i | nt
